Source: PubChem BioAssay (Johns Hopkins Ion Channel Center)
Hits are enriched below; roughly 3.7% of the tested compounds scored in any of these assays.
Kir21 block: Kir2.1 (mouse) channel inhibition; P35561; HEK293-Kir2.1, FluxOR thallium flux fluorescence; hits give low values; AID 1672; B-score at 10 µM; 0.85% of 310,000 active;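 active = fluorescence ratio B-score at or below minus 3 SD of library scores, with starting-brightness B-score within 2 SD, cut at about -4.2 in these data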;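 also: channel flux triggered by added potassium and thallium sulfate stimulus; B-score of peak minus minimum fluorescence over baseline after thallium stimulus; more negative B-score means stronger Kir2.1 block with less thallium influx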
KCNK9 inh: blocks the human KCNK9 two-pore domain potassium channel | Q9NPC2 | HEK293 KCNK9, FluxOR thallium flux fluorescence; hits give low values | B-score at 10 µM | 1.2% of 310,000 active | AID 488922;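 active = ratio B-score over 3 SD below the library mean, with starting fluorescence within 5 SD of its mean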;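 also: negative B-score means less thallium flux so channel inhibition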
KCNK3 block: human KCNK3 channel inhibition, primary screen; CHO-KCNK3 thallium flux, FluxOR fluorescence; hits give low values; B-score at 10 µM; 0.84% of 340,000 active; AID 602410;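 active = B-score under library mean minus 4 SD, starting fluorescence ratio at most library mean plus 5 SD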;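 also: more negative B-score means stronger inhibition of thallium flux through KCNK3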
KCNQ1 block: blocks the human KCNQ1 potassium channel | P51787 | CHO-K1 KCNQ1, FluxOR thallium flux fluorescence; hits give high values | B-score at 10 µM | 1.3% of 310,000 active;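 active = compounds whose thallium flux B-score, printed positive for inhibition, exceeds three library SD while starting fluorescence stays within three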;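 also: channel opened by potassium depolarization with thallium stimulus after 20 min compound exposure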
KCNQ1 act: human KCNQ1 channel potentiation or activation. P51787. 0.35% of 310,000 active. CHO-K1 KCNQ1, thallium flux FluxOR fluorescence; hits give high values. B-score at 10 µM;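 active = fluorescence ratio B-score, a plate-corrected score, at least three library SD, with initial intensity B-score within 5 SD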
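Test system: CHO-K1 cells stably expressing KCNQ1 / Medium: assay buffer / Also added: depolarizing K+/Tl+ stimulus, K2SO4 and Tl2SO4 each 12.5 mM in 5x stock / Incubation: 90 min dye loading and 20 min compound exposure, both at room temperature / Signal: thallium influx via FluxOR fluorescence, kinetic imaging / Evaluation: B score of baseline-normalized fluorescence ratio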
hERG protect: shields human hERG channel from block by proarrhythmic agents; AID 1511; 0.51% of 310,000 active; CHO-hERG, FluxOR thallium flux, dofetilide IC70 present; activation (rescue from dofetilide block), less the hit threshold, % at 10 µM;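 active = activation above the mean of controls blocked by dofetilide plus 5 SD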;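 also: thallium influx through hERG after potassium depolarization seen as dye fluorescence rise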
The depositor's hits bear a star; i = inactive; . = not tested or not shown.

SMILES	Kir21 block	KCNK9 inh	KCNK3 block	KCNQ1 block	KCNQ1 act	hERG protect
O=C(Nc1nc2ccc(SC(F)F)cc2s1)c1ccc(NS(=O)(=O)c2ccc(F)c(F)c2)cc1	3.9	-6.8*	i	i	i	-4
Cc1onc(-c2c(F)cccc2Cl)c1C(=O)OCC(=O)NC(N)=O	1.8	i	i	i	i	-10
CC(C)CCNC(=O)C(=O)Nc1cc2c3c(c1)CCC(=O)N3CCC2	-0.12	i	i	i	i	-5
O=[N+]([O-])CC(=Nc1ccc(F)cc1)N/N=C\c1oc(O)c2ccccc12	-1.8	i	.	i	i	-16
CCCCOc1ccc(C(=O)Nc2ccc(S(=O)(=O)Nc3cc(C)on3)cc2)cc1OC	0.65	i	i	i	i	4.9*
COc1ccccc1OCCCn1c(=O)oc2ccc(C)cc21	-3.7	i	i	i	i	-11
Cc1ccc(OCCNC(=O)c2cc(C(=O)NCCOc3ccc(C)cc3)cc([N+](=O)[O-])c2)cc1	1.6	i	i	10*	i	-3
CC(C)S(=O)(=O)C1=NSC2=NC(=O)/C(=C\c3ccc(-c4ccccc4)o3)C(=N)N21	-3.3	i	i	8*	i	-30
COc1cc(/C=C2\SC(=S)N(NC(=O)c3ccccc3O)C2=O)ccc1O	-1.9	i	i	6*	i	4
COc1ccc(NC(=O)C2CCCC2)cc1S(=O)(=O)N1CCOCC1	.	.	i	.	.	.
COc1cccc(N2CCN(C(=O)c3cc4cc(Cl)ccc4[nH]3)CC2)c1	-0.01	i	i	i	i	-9
COc1ccc(NC(=O)Nc2cccc3c2O[C@@H](CN(C)S(=O)(=O)c2cn(C)cn2)[C@@H](C)CN([C@H](C)CO)C3=O)cc1	.	.	i	.	.	.
Cn1ccsc1=NC(=O)c1cccc(OC(F)F)c1	0.06	i	i	i	i	-2
CCN(CC)S(=O)(=O)c1ccc2[nH]c(=O)cc(C(=O)Nc3cccc(C(C)=O)c3)c2c1	-0.05	i	i	i	i	22*
O=S(=O)(c1ccc(-c2nc3ccccc3s2)cc1)N1CCCC1	-0.98	i	i	i	i	0
O=C(CCl)Nc1ccc(N2CCCCCC2)cc1	-0.06	i	i	i	i	-7
CC1CCCCN1C(=O)/C(=C\c1ccccc1)c1ccccc1 (configuration not stated)	-1.8	i	i	i	i	-10
O=C(COc1ccc(F)cc1)N(Cc1ccc(Cl)cc1)C1CCS(=O)(=O)C1 (configuration not stated)	-1.4	i	i	i	i	-4
COc1cc2c(cc1OC)CN(C(=O)C1CCCN(C(=O)c3ccc(Cl)cc3)C1)CC2 (configuration not stated)	.	.	i	.	.	.
CCOC(=O)c1c(NC(=O)C(C)NCc2ccco2)sc2c1CCC(C)C2 (configuration not stated)	0.52	i	i	6*	i	-11
S=C(Nc1ccc(Nc2ccccc2)cc1)Nc1ccccn1	0.61	-7.1*	i	i	i	-7
CC1(C)SC(=S)N(/N=C/c2ccccc2)C1N(O)C(=O)Nc1ccc([N+](=O)[O-])cc1 (configuration not stated)	-0.45	i	i	i	i	5.8*
Cc1cc[n+](CC(=O)Nc2cc(C(F)(F)F)ccc2Cl)cc1	-0.31	i	i	i	i	4.9*
CN(C(=O)/C(N=Nc1cccc(C(F)(F)F)c1)=C(\O)C(F)(F)F)c1ccccc1	-0.42	i	i	6*	i	-24
O=C(CCSc1nnc(-c2ccco2)o1)N1CCOCC1	-0.37	i	i	i	i	5.7*
COc1ccc(C(=O)N/N=C/c2sc(N3CCOCC3)nc2-c2ccccc2)cc1OC	2.2	i	i	i	i	-41
CCOc1ccc(C=NNC(=O)c2ccc(-n3cnnn3)cc2)cc1	.	.	i	.	.	.
COC(=O)C(CC(C)C)NC(=O)CSc1nc(-c2ccccc2)c(C#N)c(=O)[nH]1 (configuration not stated)	-0.31	i	i	i	i	5.3*
